Active and inactive are the calls of the source. The rule behind the calls is not given here.
What was measured:
[1] = biological target: T1, 5-hydroxytryptamine receptor 1B (Homo sapiens, UniProt P28222); assay: In vitro binding affinity against cloned mammalian 5-hydroxytryptamine 1D receptor beta expressed in CHO cells, by using [3H]5-HT as radioligand; format: cell-based
Summary of the method: (§1)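 Membranes from CHO cells stably expressing the cloned receptor, made by mechanical disruption in ice-cold Tris/EDTA/EGTA pH 7.4 and differential centrifugation. [3H]serotonin at 1.7 nM in 50 mM Tris, 5 mM MgCl2, 0.1% ascorbic acid, pH 7.4. 11 drug concentrations in duplicate, 1 h at room temperature protected from light, then filtration. Excess serotonin defines nonspecific binding. One-site IC50 fit, Ki by Cheng-Prusoff.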

D(3) dopamine receptor = D(3) dopamine receptor (Rattus norvegicus, UniProt P19020); assay: In vitro binding affinity against cloned mammalian Dopamine receptor D3 expressed in CHO cells by, using [3H]-spiperone as radioligand; format: cell-based; conditions: read-out: Ki
D(2) dopamine receptor [2] = biological target: T2, D(2) dopamine receptor (Rattus norvegicus, UniProt P61169); assay: In vitro binding affinity against cloned mammalian Dopamine receptor D2 expressed in CHO cells using [3H]U-86170 as radioligand; format: cell-based; conditions: read-out: Ki
Summary of the method: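 Membranes from CHO cells (20-60 μg protein) in 20 mM HEPES, 10 mM MgSO4, pH 7.4. Nonspecific binding defined with excess haloperidol. 11 concentrations, each in duplicate. Incubated 1 h at room temperature, then filtered and counted. IC50 from a one-site competition fit, converted to Ki by Cheng-Prusoff.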

[3] = biological target: 5-hydroxytryptamine receptor 1D (Homo sapiens, UniProt P28221); assay: In vitro binding affinity against cloned mammalian 5-hydroxytryptamine 1D receptor alpha expressed in CHO cells, by using [3H]5-HT as radioligand; format: cell-based
Summary of the method: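 Competition binding on CHO-cell membranes (20-60 μg protein) in 50 mM Tris, 5 mM MgCl2, 0.1% ascorbic acid, pH 7.4. Nonspecific binding defined with excess serotonin. 11 drug concentrations, each in duplicate. Incubated 1 h at room temperature, protected from light, then filtered and scintillation counted. IC50 taken from a one-site fit; Ki by Cheng-Prusoff.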

Rattus norvegicus [4] = assay: The compound was tested in vivo for biochemical effect against the changes in different brain area levels of DOPA in reserpinized rat limbic system at does 12.5 uM/kg; Partial effect; format: functional, organism-based
Summary of the method: (§2)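 Male Sprague-Dawley rats (200-300 g) pretreated with reserpine 5 mg/kg sc 18 h before. Injection volume 5 mL/kg, test solutions at neutral pH. DOPA and 5-HTP in limbic system, striatum and hemispheres measured by HPLC with electrochemical detection. Dose-response curves from four to six dose levels (n = 4) per brain area.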

Rattus norvegicus [5] = assay: The compound was tested in vivo for biochemical effect against the changes in different brain area levels of DOPA in reserpinized rat hemispheres (mainly cortex)at does 12.5 uM/kg; Inactive; format: functional, organism-based; summary of the method: as §2
Rattus norvegicus [6] = assay: The compound was tested in vivo for biochemical effect against the changes in different brain area levels of DOPA in reserpinized rat corpus striatum at dose 12.5 uM/kg; Partial effect; format: functional, organism-based; summary of the method: as §2
D(2) dopamine receptor [7] = biological target: T2, D(2) dopamine receptor; assay: Binding affinity rat Dopamine receptor D2 expressed in CHO-K1 cells by [3H]U-86170 displacement.; format: cell-based
[8] = biological target: T1, 5-hydroxytryptamine receptor 1B; assay: The compound was tested in vitro for binding affinity against cloned mammalian 5-hydroxytryptamine 1D receptor beta expressed in CHO cells, by using [3H]5-HT as radioligand; format: cell-based; set-up: concentration or dose not given beside the values; conditions: concentration not given here; summary of the method: as §1
Rattus norvegicus [9] = assay: In vivo changes in different brain area levels of 5-HTP in reserpinized rat corpus striatum.; format: functional
Summary of the method: (§3)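 Male Sprague-Dawley rats (200-300 g) pretreated with reserpine 5 mg/kg sc 18 h before. Injection volume 5 mL/kg at neutral pH. Brain-region 5-HTP measured by HPLC with electrochemical detection. Dose-response curves used four to six doses, n = 4.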

Rattus norvegicus [10] = assay: The compound was tested in vivo for biochemical effect against the changes in different brain area levels of DOPA in reserpinized rat limbic system at dose 50 uM/kg; inactive; format: functional, organism-based
Rattus norvegicus [11] = assay: The compound was tested in vivo for biochemical effect against the changes in different brain area levels of DOPA in reserpinized rat corpus striatum at dose 50 uM/kg; inactive; format: functional, organism-based
Rattus norvegicus [12] = assay: The compound was tested in vivo for biochemical effect against the changes in different brain area levels of 5-HTP in reserpinized rat hemispheres (mainly cortex)at dose 3.1 uM/kg; inactive; format: functional, organism-based
Rattus norvegicus [13] = assay: The compound was tested in vivo for biochemical effect against the changes in different brain area levels of DOPA in reserpinized rat hemispheres (mainly cortex)at dose 3.1 uM/kg; inactive; format: functional, organism-based
Rattus norvegicus [14] = assay: In vivo for biochemical effect against brain area levels of 5-HTP in reserpinized rat hemispheres (mainly cortex).; format: functional; summary of the method: as §2
Rattus norvegicus [15] = assay: The compound was tested in vivo for biochemical effect against the changes in different brain area levels of DOPA in reserpinized rat hemispheres (mainly cortex)at dose 12.5 uM/kg; Inactive; format: functional, organism-based
Rattus norvegicus [16] = assay: The compound was tested in vivo for biochemical effect against the changes in different brain area levels of DOPA in reserpinized rat limbic system at dose 12.5 uM/kg; Partial effect; format: functional, organism-based; summary of the method: as §2
Rattus norvegicus [17] = assay: In vivo changes in different brain area levels of 5-HTP in reserpinized rat limbic system.; format: functional; summary of the method: as §3
Rattus norvegicus [18] = assay: The compound was tested in vivo for biochemical effect against the changes in different brain area levels of DOPA in reserpinized rat corpus striatum at dose 12.5 uM/kg; Inactive; format: functional, organism-based; summary of the method: as §2
Rattus norvegicus [19] = assay: The compound was tested in vivo for biochemical effect against the changes in different brain area levels of DOPA in reserpinized rat corpus striatum at dose 3.1 umol/kg; Partial effect; format: functional, organism-based; summary of the method: as §2
Rattus norvegicus [20] = assay: The compound was tested in vivo for biochemical effect against the changes in different brain area levels of DOPA in reserpinized rat hemispheres (mainly cortex)at dose 3.1 umol/kg; Inactive; format: functional, organism-based; summary of the method: as §2
Rattus norvegicus [21] = assay: The compound was tested in vivo for biochemical effect against the changes in different brain area levels of DOPA in reserpinized rat limbic system at dose 3.1 umol/kg; Partial effect; format: functional, organism-based; summary of the method: as §2

Sequence of 5-hydroxytryptamine receptor 1D (P28221 whole entry): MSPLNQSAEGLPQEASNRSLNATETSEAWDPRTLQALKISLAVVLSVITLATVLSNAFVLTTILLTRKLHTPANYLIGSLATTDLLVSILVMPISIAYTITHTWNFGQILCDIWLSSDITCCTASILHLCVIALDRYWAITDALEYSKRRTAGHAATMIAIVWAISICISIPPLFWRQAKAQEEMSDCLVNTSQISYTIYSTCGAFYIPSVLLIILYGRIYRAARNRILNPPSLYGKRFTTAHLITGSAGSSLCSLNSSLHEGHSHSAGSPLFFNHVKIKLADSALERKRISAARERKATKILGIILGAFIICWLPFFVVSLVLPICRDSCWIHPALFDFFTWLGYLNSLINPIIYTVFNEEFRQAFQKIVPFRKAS
Sequence of D(3) dopamine receptor (P19020 whole entry): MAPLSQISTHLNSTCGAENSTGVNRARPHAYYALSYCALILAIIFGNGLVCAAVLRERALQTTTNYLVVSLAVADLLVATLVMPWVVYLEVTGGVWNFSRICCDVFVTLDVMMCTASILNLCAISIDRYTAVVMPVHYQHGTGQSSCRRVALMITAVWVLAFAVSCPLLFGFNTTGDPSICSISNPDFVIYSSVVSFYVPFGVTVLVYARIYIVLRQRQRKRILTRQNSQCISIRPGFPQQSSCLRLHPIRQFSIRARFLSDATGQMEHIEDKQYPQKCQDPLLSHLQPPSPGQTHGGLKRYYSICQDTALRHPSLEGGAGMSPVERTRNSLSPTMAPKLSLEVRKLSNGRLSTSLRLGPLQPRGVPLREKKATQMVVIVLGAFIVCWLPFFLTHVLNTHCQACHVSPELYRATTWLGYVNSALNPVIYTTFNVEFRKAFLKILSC
T1 sequence (P28222 whole entry): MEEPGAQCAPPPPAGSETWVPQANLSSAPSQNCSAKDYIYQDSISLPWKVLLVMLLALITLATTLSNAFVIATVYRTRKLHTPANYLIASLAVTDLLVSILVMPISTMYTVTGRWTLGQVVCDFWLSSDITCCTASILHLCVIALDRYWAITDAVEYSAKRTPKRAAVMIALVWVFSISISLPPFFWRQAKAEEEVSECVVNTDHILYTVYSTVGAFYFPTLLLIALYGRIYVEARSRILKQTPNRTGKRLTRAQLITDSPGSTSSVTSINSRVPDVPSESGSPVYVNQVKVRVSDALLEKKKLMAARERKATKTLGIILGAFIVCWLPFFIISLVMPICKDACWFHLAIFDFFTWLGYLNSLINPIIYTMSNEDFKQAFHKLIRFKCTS
T2 sequence (P61169 whole entry): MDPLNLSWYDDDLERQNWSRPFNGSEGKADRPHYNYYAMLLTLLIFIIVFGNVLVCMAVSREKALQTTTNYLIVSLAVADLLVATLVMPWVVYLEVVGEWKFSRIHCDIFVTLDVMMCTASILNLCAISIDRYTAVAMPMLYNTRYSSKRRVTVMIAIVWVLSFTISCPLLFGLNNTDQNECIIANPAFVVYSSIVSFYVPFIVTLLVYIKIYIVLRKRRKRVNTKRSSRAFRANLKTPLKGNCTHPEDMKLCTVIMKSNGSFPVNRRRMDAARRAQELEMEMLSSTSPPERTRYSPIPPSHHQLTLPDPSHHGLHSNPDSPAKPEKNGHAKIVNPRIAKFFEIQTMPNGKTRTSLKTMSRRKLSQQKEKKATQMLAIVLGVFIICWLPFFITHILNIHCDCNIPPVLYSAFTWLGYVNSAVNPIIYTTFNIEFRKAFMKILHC

Row | Ki (D(2) dopamine receptor [2]) [µM] | Ki [3] [µM] | Ki (D(2) dopamine receptor [7]) [µM] | Structure (SMILES) | Ki [1] [µM] | Ki (D(3) dopamine receptor) [µM] | also measured
1 |  |  |  | CN(C)C1CCc2ccc3[nH]ccc3c2C1 (centres undefined) | 0.27 | 0.383 | 
2 | > 1 |  |  | O=Cc1c[nH]c2ccc3c(c12)CC(N1CCCCCC1)CC3 (centres undefined) |  |  | 
3 |  |  |  | CCCN(CCC)[C@H]1CCc2ccc3[nH]cc(C=O)c3c2C1 |  |  | ED50 (Rattus norvegicus [4]): Weak activity; ED50 (Rattus norvegicus [5]): inactive; ED50 (Rattus norvegicus [6]): Weak activity
4 | 0.014 | 0.0034 |  | CCCN(CCCc1ccccc1OC)C1CCc2ccc3[nH]cc(C=O)c3c2C1 (centres undefined) | 0.011 | 0.084 | 
5 |  |  | > 1 | CCCN(CCC)CC1CCc2ccc3[nH]ccc3c2C1 (centres undefined) |  |  | 
6 |  | 0.013 | 0.0055 | CCCN(CCc1cccs1)C1CCc2ccc3[nH]ccc3c2C1 (centres undefined) |  | 0.0055 | inhibition [8]: < 45%
7 |  | 0.063 | 0.032 | c1ccc(CCCNCC2CCc3ccc4[nH]ccc4c3C2)cc1 (centres undefined) | 0.228 | 0.199 | ED50 (Rattus norvegicus [9]): 34 µmol/kg; ED50 (Rattus norvegicus [10]): inactive; ED50 (Rattus norvegicus [11]): inactive; ED50 (Rattus norvegicus [12]): inactive; ED50 (Rattus norvegicus [13]): inactive
8 | 0.013 | 0.002 |  | CCCN(CCCc1ccccc1)C1CCc2ccc3[nH]cc(C=O)c3c2C1 (centres undefined) | 0.011 | 0.042 | 
9 |  |  |  | CCCN(CCC)[C@@H]1CCc2ccc3[nH]cc(C=O)c3c2C1 |  |  | ED50 (Rattus norvegicus [19]): Weak activity; ED50 (Rattus norvegicus [20]): inactive; ED50 (Rattus norvegicus [21]): Weak activity
10 | 0.062 | 0.0028 |  | CCCN(CCc1ccccc1)C1CCc2ccc3[nH]cc(C=O)c3c2C1 (centres undefined) | 0.056 | 0.081 | 

Row | Structure (SMILES) | Ki (D(2) dopamine receptor [2]) [µM] | Ki [3] [µM] | Ki (D(2) dopamine receptor [7]) [µM] | Ki [1] [µM] | Ki (D(3) dopamine receptor) [µM] | also measured
11 | CCCN(C)C1CCc2ccc3[nH]cc(C=O)c3c2C1 (centres undefined) | 0.151 | 0.016 |  | 0.109 | 0.258 | 
12 | CCCNC1CCc2ccc3[nH]ccc3c2C1 (centres undefined) |  | 0.069 | 0.048 | 0.483 | 0.115 | 
13 | CCCN(C)C1CCc2ccc3[nH]ccc3c2C1 (centres undefined) |  | 0.17 | 0.033 |  | 0.113 | inhibition [8]: < 45%
14 | C=CCN(CCC)C1CCc2ccc3[nH]cc(C=O)c3c2C1 (centres undefined) | 0.059 |  |  | 0.049 | 0.13 | ED50 (Rattus norvegicus [14]): 0.19 µmol/kg; ED50 (Rattus norvegicus [15]): inactive; ED50 (Rattus norvegicus [9]): 0.16 µmol/kg; ED50 (Rattus norvegicus [16]): Weak activity; ED50 (Rattus norvegicus [17]): 0.19 µmol/kg; ED50 (Rattus norvegicus [18]): inactive
15 | CCCNC1CCc2ccc3[nH]cc(C=O)c3c2C1 (centres undefined) | 0.06 | 0.027 |  | 0.227 |  | 

Reference: ChEMBL document CHEMBL1128739, “Structure-activity relationships in the 8-amino-6,7,8,9-tetrahydro-3H-benz[e]indole ring system. 2. Effects of 8-amino nitrogen substitution on serotonin receptor binding and pharmacology” (J Med Chem, 1995)
